Results from ChEMBL document CHEMBL2157922, “Synthesis and antifungal activity of diverse C-2 pyridinyl and pyridinylvinyl substituted quinolines” (2012).
≈ marks a conversion by molar mass, not a printed value.

How the values were obtained:
Cryptococcus neoformans [1] = assay: Antifungal activity against Cryptococcus neoformans IM 972724 after 48 hrs by broth microdilution technique; type: functional; conditions: IM 972724, 48 h
Summary of the method: (§1)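 C. neoformans was tested by 96-well RPMI-1640 microdilution, with DMSO-matched growth and sterility control wells. Plates were incubated 48 h at 30 °C in a moist, dark chamber and read at OD405. % inhibition = 100 − (CTW − SCW)/(GCW − SCW), in duplicate. For the clinical isolates, MIC80 and MIC50 are the lowest concentrations giving 80% and 50% inhibition.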

Candida albicans [2] = assay: Antifungal activity against Candida albicans ATCC 10231 at 7.8 ug/ml after 24 hrs; type: functional; conditions: ATCC 10231, 24 h
Summary of the method: (§2)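 C. albicans was grown in 96-well RPMI-1640 broth microdilution with compound wells diluted from DMSO stocks. Growth wells with matched DMSO and sterility wells were included. After 24 h at 30 °C in a moist, dark chamber, OD405 was read. % inhibition = 100 − (CTW − SCW)/(GCW − SCW) OD, done in duplicate.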

Candida albicans [3] = assay: Antifungal activity against Candida albicans CCC 129 after 48 hrs by broth microdilution technique; type: functional; conditions: CCC 129, 48 h
Cryptococcus neoformans [4] = assay: Antifungal activity against Cryptococcus neoformans IM 972751 after 48 hrs by broth microdilution technique; type: functional; conditions: IM 972751, 48 h; summary of the method: as §1
Cryptococcus neoformans [5] = assay: Antifungal activity against Cryptococcus neoformans ATCC 32264 at 31.2 ug/ml after 48 hrs; type: functional; conditions: ATCC 32264, 48 h; summary of the method: as §1
Candida albicans [6] = assay: Antifungal activity against Candida albicans ATCC 10231 at 31.2 ug/ml after 24 hrs; type: functional; conditions: ATCC 10231, 24 h; summary of the method: as §2
Cryptococcus neoformans [7] = assay: Antifungal activity against Cryptococcus neoformans IM 983036 after 48 hrs by broth microdilution technique; type: functional; conditions: IM 983036, 48 h; summary of the method: as §1
Candida albicans [8] = assay: Antifungal activity against Candida albicans ATCC 10231 after 48 hrs by broth microdilution technique; type: functional; conditions: ATCC 10231, 48 h
Summary of the method: (§3)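 Yeasts were tested by CLSI broth microdilution in RPMI-1640 buffered to pH 7.0 with MOPS, with compound from 250 down to 0.98 in DMSO stocks. Trays were held at 30 °C in a moist, dark chamber. MIC100, the lowest concentration giving total visual inhibition against the growth control, was read by eye at 48 h.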

Candida albicans [9] = assay: Antifungal activity against Candida albicans CCC 128 after 48 hrs by broth microdilution technique; type: functional; conditions: CCC 128, 48 h
Aspergillus flavus = assay: Antifungal activity against Aspergillus flavus ATCC 9170 after 48 hrs by broth microdilution technique; type: functional; conditions: ATCC 9170, 48 h
Summary of the method: (§4)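 Moulds and dermatophytes were run by CLSI broth microdilution in MOPS-buffered RPMI-1640 at pH 7.0. Aspergillus was incubated at 30 °C and dermatophytes at 28–30 °C, in a moist, dark chamber. MIC100, the lowest concentration with no visible growth, was read visually at a time set by growth of the control fungus.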

Aspergillus fumigatus = assay: Antifungal activity against Aspergillus fumigatus ATCC 26934 after 48 hrs by broth microdilution technique; type: functional; conditions: ATCC 26934, 48 h; summary of the method: as §4
Saccharomyces cerevisiae = assay: Antifungal activity against Saccharomyces cerevisiae ATCC 9763 after 48 hrs by broth microdilution technique; type: functional; conditions: ATCC 9763, 48 h; summary of the method: as §3
Cryptococcus neoformans [10] = assay: Antifungal activity against Cryptococcus neoformans IM 042074 after 48 hrs by broth microdilution technique; type: functional; conditions: IM 042074, 48 h; summary of the method: as §1
Cryptococcus neoformans [11] = assay: Antifungal activity against Cryptococcus neoformans IM 00319 after 48 hrs by broth microdilution technique; type: functional; conditions: IM 00319, 48 h; summary of the method: as §1
Candida albicans [12] = assay: Antifungal activity against Candida albicans CCC 125 after 48 hrs by broth microdilution technique; type: functional; conditions: CCC 125, 48 h
Candida albicans [13] = assay: Antifungal activity against Candida albicans CCC 130 after 48 hrs by broth microdilution technique; type: functional; conditions: CCC 130, 48 h
Candida parapsilosis = assay: Antifungal activity against Candida parapsilosis CCC 124 after 48 hrs by broth microdilution technique; type: functional; conditions: Lodderomyces parapsilosis, CCC 124, 48 h
Candida albicans [14] = assay: Antifungal activity against Candida albicans CCC 126 after 48 hrs by broth microdilution technique; type: functional; conditions: CCC 126, 48 h
Candida tropicalis = assay: Antifungal activity against Candida tropicalis CCC 131 after 48 hrs by broth microdilution technique; type: functional; conditions: CCC 131, 48 h
Nakaseomyces glabratus = assay: Antifungal activity against Candida glabrata CCC 115 after 48 hrs by broth microdilution technique; type: functional; conditions: CCC 115, 48 h
Cryptococcus neoformans [15] = assay: Antifungal activity against Cryptococcus neoformans ATCC 32264 after 48 hrs by broth microdilution technique; type: functional; conditions: ATCC 32264, 48 h; summary of the method: as §3
Candida albicans [16] = assay: Antifungal activity against Candida albicans CCC 130 after 24 hrs by broth microdilution technique; conditions: CCC 130, 24 h
Candida albicans [17] = assay: Antifungal activity against Candida albicans ATCC 10231 at 15.6 ug/ml after 24 hrs; type: functional; conditions: ATCC 10231, 24 h; summary of the method: as §2
Pichia kudriavzevii = assay: Antifungal activity against Candida krusei CCC 117 after 48 hrs by broth microdilution technique; type: functional; conditions: CCC 117, 48 h
Nannizzia gypsea = assay: Antifungal activity against Microsporum gypseum CCC 115 after 48 hrs by broth microdilution technique; type: functional; conditions: CCC 115, 48 h; summary of the method: as §4
Candida albicans [18] = assay: Antifungal activity against Candida albicans CCC 127 after 48 hrs by broth microdilution technique; type: functional; conditions: CCC 127, 48 h
[19] = test system: Trichophyton mentagrophytes; assay: Antifungal activity against Trichophyton mentagrophytes ATCC 9972 after 48 hrs by broth microdilution technique; type: functional; conditions: ATCC 9972, 48 h; summary of the method: as §4
Aspergillus niger = assay: Antifungal activity against Aspergillus niger ATCC 9029 after 48 hrs by broth microdilution technique; type: functional; conditions: ATCC 9029, 48 h; summary of the method: as §4
Cryptococcus neoformans [20] = assay: Antifungal activity against Cryptococcus neoformans IM 983040 after 48 hrs by broth microdilution technique; type: functional; conditions: IM 983040, 48 h; summary of the method: as §1
Trichophyton rubrum = assay: Antifungal activity against Trichophyton rubrum CCC 113 after 48 hrs by broth microdilution technique; type: functional; conditions: CCC 113, 48 h

MIC50 (Cryptococcus neoformans [1]): 7.8 µg/mL (≈ 33.6 µM)
MIC80 (Cryptococcus neoformans [1]): 31.2 µg/mL (≈ 134 µM)
MIC50 (Candida albicans [3]): 15.6 µg/mL (≈ 67.2 µM)
MIC80 (Candida albicans [3]): 31.2 µg/mL (≈ 134 µM)
MIC50 (Cryptococcus neoformans [4]): 3.9 µg/mL (≈ 16.8 µM)
MIC80 (Cryptococcus neoformans [4]): 31.2 µg/mL (≈ 134 µM)
MIC50 (Cryptococcus neoformans [7]): 7.8 µg/mL (≈ 33.6 µM)
MIC80 (Cryptococcus neoformans [7]): 31.2 µg/mL (≈ 134 µM)
MIC (Candida albicans [8]): 62 µg/mL (≈ 267 µM)
MIC50 (Candida albicans [8]): 7.8 µg/mL (≈ 33.6 µM)
MIC80 (Candida albicans [8]): 15.6 µg/mL (≈ 67.2 µM)
MIC50 (Candida albicans [9]): 7.8 µg/mL (≈ 33.6 µM)
MIC80 (Candida albicans [9]): 15.6 µg/mL (≈ 67.2 µM)
MIC (Aspergillus flavus): 125 µg/mL (≈ 538 µM)
MIC (Aspergillus fumigatus): 125 µg/mL (≈ 538 µM)
MIC (Saccharomyces cerevisiae): 62 µg/mL (≈ 267 µM)
MIC50 (Cryptococcus neoformans [10]): 3.9 µg/mL (≈ 16.8 µM)
MIC80 (Cryptococcus neoformans [10]): 31.2 µg/mL (≈ 134 µM)
MIC50 (Cryptococcus neoformans [11]): 7.8 µg/mL (≈ 33.6 µM)
MIC80 (Cryptococcus neoformans [11]): 31.2 µg/mL (≈ 134 µM)
MIC50 (Candida albicans [12]): 7.8 µg/mL (≈ 33.6 µM)
MIC80 (Candida albicans [12]): 15.6 µg/mL (≈ 67.2 µM)
MIC80 (Candida albicans [13]): 15.6 µg/mL (≈ 67.2 µM)
MIC50 (Candida parapsilosis): 7.8 µg/mL (≈ 33.6 µM)
MIC80 (Candida parapsilosis): 31.2 µg/mL (≈ 134 µM)
MIC50 (Candida albicans [14]): 15.6 µg/mL (≈ 67.2 µM)
MIC80 (Candida albicans [14]): 31.2 µg/mL (≈ 134 µM)
MIC50 (Candida tropicalis): 31.2 µg/mL (≈ 134 µM)
MIC80 (Candida tropicalis): 62.5 µg/mL (≈ 269 µM)
MIC50 (Nakaseomyces glabratus): 31.2 µg/mL (≈ 134 µM)
MIC80 (Nakaseomyces glabratus): 62.5 µg/mL (≈ 269 µM)
MIC (Cryptococcus neoformans [15]): 62 µg/mL (≈ 267 µM)
MIC50 (Cryptococcus neoformans [15]): 15.6 µg/mL (≈ 67.2 µM)
MIC80 (Cryptococcus neoformans [15]): 31.2 µg/mL (≈ 134 µM)
MIC50 (Candida albicans [16]): 7.8 µg/mL (≈ 33.6 µM)
MIC50 (Pichia kudriavzevii): 15.6 µg/mL (≈ 67.2 µM)
MIC80 (Pichia kudriavzevii): 31.2 µg/mL (≈ 134 µM)
MIC (Nannizzia gypsea): 31 µg/mL (≈ 133 µM)
MIC50 (Candida albicans [18]): 15.6 µg/mL (≈ 67.2 µM)
MIC80 (Candida albicans [18]): 15.6 µg/mL (≈ 67.2 µM)
MIC [19]: 31 µg/mL (≈ 133 µM)
MIC (Aspergillus niger): 125 µg/mL (≈ 538 µM)
MIC50 (Cryptococcus neoformans [20]): 7.8 µg/mL (≈ 33.6 µM)
MIC80 (Cryptococcus neoformans [20]): 31.2 µg/mL (≈ 134 µM)
MIC (Trichophyton rubrum): 31 µg/mL (≈ 133 µM)
Structure (SMILES): C(=C\c1ccc2ccccc2n1)/c1ccncc1
inhibition at 7.8 µg/mL (Candida albicans [2]): 50%
inhibition at 31.2 µg/mL (Cryptococcus neoformans [5]): 80%
inhibition at 31.2 µg/mL (Candida albicans [6]): 80%
MFC (Candida albicans [8]): 250 µg/mL (≈ 1080 µM)
MFC (Aspergillus flavus): 250 µg/mL (≈ 1080 µM)
MFC (Aspergillus fumigatus): 250 µg/mL (≈ 1080 µM)
MFC (Saccharomyces cerevisiae): 250 µg/mL (≈ 1080 µM)
MFC (Cryptococcus neoformans [15]): 125 µg/mL (≈ 538 µM)
inhibition at 15.6 µg/mL (Candida albicans [17]): 80%
MFC (Nannizzia gypsea): 125 µg/mL (≈ 538 µM)
MFC [19]: 125 µg/mL (≈ 538 µM)
MFC (Aspergillus niger): > 250 µg/mL
MFC (Trichophyton rubrum): 125 µg/mL (≈ 538 µM)
